Columns and labels:
Conditions in all cases: Neutrophil
[1] = Antiinflammatory activity in fMLP/cytochalasin B-stimulated human neutrophils assessed as inhibition of superoxide anion generation after 5 mins; type: functional, cell-based
Summary of the method: (§1)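 Donor neutrophils isolated by dextran sedimentation, Ficoll Hypaque and hypotonic lysis, kept in Ca2+-free HBSS pH 7.4 at 4 °C. Cells given 0.5 mg/mL ferricytochrome c and 1 mM Ca2+, 2 min at 37 °C, drug 5 min, CB 1 μg/mL 3 min, then 100 nM fMLP for 10 min. SOD-inhibitable cytochrome c reduction. IC50 or % inhibition at 10 μg/mL; mean ± S.E.M., n = 3-4.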

[2] = Antiinflammatory activity in fMLP/cytochalasin B-stimulated human neutrophils assessed as inhibition of elastase release after 5 mins; type: functional, cell-based
Summary of the method: (§2)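 Neutrophils from healthy donor blood (dextran sedimentation, Ficoll Hypaque, hypotonic erythrocyte lysis; >98% viable), held in Ca2+-free HBSS pH 7.4 at 4 °C. 5 × 10⁵ cells/mL with 100 μM MeO-Suc-Ala-Ala-Pro-Val-p-nitroanilide, 2 min at 37 °C, drug 5 min, then 100 nM fMLP + 0.5 μg/mL CB. A405 followed continuously; percent of initial rate versus drug-free control. IC50 or % inhibition at 10 μg/mL; mean ± S.E.M., n = 3-4.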

[3] = Antiinflammatory activity in fMLP/cytochalasin B-stimulated human neutrophils assessed as inhibition of superoxide anion generation at 10 ug/ml after 5 mins; type: functional; summary of the method: as §1
[4] = Antiinflammatory activity in fMLP/cytochalasin B-stimulated human neutrophils assessed as inhibition of elastase release at 10 ug/ml after 5 mins; type: functional; summary of the method: as §2

Structure (SMILES): c1ccc2c(c1)[I+]c1ccccc1-2 [DIPHENYLENEIODONIUM]
- IC50 [1]: 0.7 µM

Structure (SMILES): O=C(N[C@@H](Cc1ccccc1)C(=O)O)OCC1c2ccccc2-c2ccccc21
- IC50 [1]: 14.1 µM
- IC50 [2]: 14.2 µM

Structure (SMILES): CC(=O)OC[C@@H](Cc1ccccc1)NC(=O)[C@H](Cc1c[nH]c2ccccc12)NC(=O)OCC1c2ccccc2-c2ccccc21
- inhibition at 10 µg/mL [3]: 18.6%
- IC50 [2]: 1.7 µM

Structure (SMILES): CC(=O)OC[C@@H](Cc1ccccc1)NC(=O)[C@@H](N)Cc1ccc(O)cc1
- inhibition at 10 µg/mL [3]: 8%
- IC50 [2]: 3.7 µM

Structure (SMILES): CC(=O)OC[C@H](Cc1ccccc1)NC(=O)[C@H](Cc1ccc(OC(C)(C)C)cc1)NC(=O)OCC1c2ccccc2-c2ccccc21
- inhibition at 10 µg/mL [3]: 25.9%
- IC50 [2]: 0.8 µM

Structure (SMILES): CC(=O)OC[C@H](Cc1ccccc1)NC(=O)[C@H](Cc1ccccc1)NC(=O)OCc1ccccc1
- inhibition at 10 µg/mL [3]: 39.3%
- inhibition at 10 µg/mL [4]: 27.2%

Structure (SMILES): CC(C)[C@H](NC(=O)OCC1c2ccccc2-c2ccccc21)C(=O)O
- inhibition at 10 µg/mL [3]: 29.4%
- inhibition at 10 µg/mL [4]: 14.5%

Structure (SMILES): CC(=O)OC[C@@H](Cc1ccccc1)NC(=O)[C@H](Cc1ccccc1)NC(=O)OCc1ccccc1
- inhibition at 10 µg/mL [3]: 40.9%
- inhibition at 10 µg/mL [4]: 35.4%

Structure (SMILES): CC(=O)OC[C@H](Cc1ccccc1)NC(=O)[C@H](Cc1ccc(O)cc1)NC(=O)OCC1c2ccccc2-c2ccccc21
- inhibition at 10 µg/mL [3]: -0.5%
- inhibition at 10 µg/mL [4]: 22.8%

Structure (SMILES): CC(=O)OC[C@@H](Cc1ccccc1)NC(=O)[C@@H](N)Cc1ccccc1
- IC50 [1]: > 20 µM
- IC50 [2]: > 20 µM

Structure (SMILES): CC(=O)OC[C@H](Cc1ccccc1)NC(=O)[C@H](Cc1ccccc1)NC(=O)OC(C)(C)C
- inhibition at 10 µg/mL [3]: 42.1%
- inhibition at 10 µg/mL [4]: 18.9%

Structure (SMILES): CC(=O)OC[C@H](Cc1ccccc1)NC(=O)[C@@H](N)Cc1ccccc1
- IC50 [1]: > 20 µM
- IC50 [2]: > 20 µM

Structure (SMILES): CC(=O)OC[C@@H](Cc1ccccc1)NC(=O)[C@H](Cc1ccc2ccccc2c1)NC(=O)OCC1c2ccccc2-c2ccccc21
- inhibition at 10 µg/mL [3]: 2.1%
- IC50 [2]: 14.5 µM

Structure (SMILES): CC(C)(C)Oc1ccc(C[C@H](NC(=O)OCC2c3ccccc3-c3ccccc32)C(=O)O)cc1
- IC50 [1]: 5.5 µM
- IC50 [2]: 5.6 µM

Structure (SMILES): CC(=O)OC[C@@H](Cc1ccccc1)NC(=O)[C@H](Cc1ccc(OC(C)(C)C)cc1)NC(=O)OCC1c2ccccc2-c2ccccc21
- inhibition at 10 µg/mL [3]: 22.3%
- inhibition at 10 µg/mL [4]: 31.9%

Structure (SMILES): CC[C@H](C)[C@H](NC(=O)OCC1c2ccccc2-c2ccccc21)C(=O)N[C@@H](COC(C)=O)Cc1ccccc1
- inhibition at 10 µg/mL [3]: 6%
- inhibition at 10 µg/mL [4]: 22.5%

Structure (SMILES): CC(=O)OC[C@@H](Cc1ccccc1)NC(=O)[C@@H](NC(=O)OCC1c2ccccc2-c2ccccc21)C(C)C
- inhibition at 10 µg/mL [3]: -2.3%
- inhibition at 10 µg/mL [4]: 34.6%

Structure (SMILES): CC(=O)OC[C@@H](Cc1ccccc1)NC(=O)[C@H](Cc1ccccc1)NC(=O)OCC1c2ccccc2-c2ccccc21
- inhibition at 10 µg/mL [3]: 31.3%
- IC50 [2]: 12.9 µM

Structure (SMILES): CC(=O)OC[C@@H](Cc1ccccc1)NC(=O)[C@H](Cc1ccccc1)NC(=O)OC(C)(C)C
- inhibition at 10 µg/mL [3]: 4.7%
- inhibition at 10 µg/mL [4]: 11%

Structure (SMILES): CC(=O)OC[C@H](Cc1ccccc1)NC(=O)[C@@H](N)Cc1ccc(O)cc1
- inhibition at 10 µg/mL [3]: -0.5%
- inhibition at 10 µg/mL [4]: 22.8%

Structure (SMILES): CC(=O)OC[C@H](Cc1ccccc1)NC(=O)[C@H](Cc1cn(C(c2ccccc2)(c2ccccc2)c2ccccc2)cn1)NC(=O)OCC1c2ccccc2-c2ccccc21
- inhibition at 10 µg/mL [3]: 9.5%
- inhibition at 10 µg/mL [4]: 32%

Structure (SMILES): CC(=O)OC[C@@H](Cc1ccccc1)NC(=O)[C@H](Cc1ccc(O)cc1)NC(=O)OCC1c2ccccc2-c2ccccc21
- inhibition at 10 µg/mL [3]: 8%
- IC50 [2]: 6.5 µM

Structure (SMILES): CC[C@H](C)[C@H](NC(=O)OCC1c2ccccc2-c2ccccc21)C(=O)O
- IC50 [1]: 12.8 µM
- inhibition at 10 µg/mL [4]: 39.8%

Structure (SMILES): CC(=O)OC[C@H](Cc1ccccc1)NC(=O)[C@H](Cc1ccc2ccccc2c1)NC(=O)OCC1c2ccccc2-c2ccccc21
- inhibition at 10 µg/mL [3]: 5%
- inhibition at 10 µg/mL [4]: 37.8%

Structure (SMILES): O=C(N[C@@H](Cc1c[nH]c2ccccc12)C(=O)O)OCC1c2ccccc2-c2ccccc21
- IC50 [1]: 3.3 µM
- inhibition at 10 µg/mL [4]: 45.4%

Structure (SMILES): CC(=O)OC[C@H](Cc1ccccc1)NC(=O)[C@@H](NC(=O)OCC1c2ccccc2-c2ccccc21)C(C)C
- inhibition at 10 µg/mL [3]: -6.3%
- inhibition at 10 µg/mL [4]: 27.7%

Structure (SMILES): CC(=O)OC[C@@H](Cc1ccccc1)NC(=O)[C@H](Cc1cn(C(c2ccccc2)(c2ccccc2)c2ccccc2)cn1)NC(=O)OCC1c2ccccc2-c2ccccc21
- inhibition at 10 µg/mL [3]: 6.6%
- inhibition at 10 µg/mL [4]: -2.9%

Structure (SMILES): CC(=O)OC[C@H](Cc1ccccc1)NC(=O)[C@H](Cc1ccccc1)NC(=O)OCC1c2ccccc2-c2ccccc21
- inhibition at 10 µg/mL [3]: 2.8%
- inhibition at 10 µg/mL [4]: 39.5%

Structure (SMILES): CC(=O)OC[C@H](Cc1ccccc1)NC(=O)[C@H](Cc1c[nH]c2ccccc12)NC(=O)OCC1c2ccccc2-c2ccccc21
- inhibition at 10 µg/mL [3]: 24.5%
- IC50 [2]: 5.5 µM

Structure (SMILES): CC[C@H](C)[C@H](NC(=O)OCC1c2ccccc2-c2ccccc21)C(=O)N[C@H](COC(C)=O)Cc1ccccc1
- inhibition at 10 µg/mL [3]: 2.2%
- inhibition at 10 µg/mL [4]: 25.8%

Structure (SMILES): O=C(N[C@@H](Cc1ccc(O)cc1)C(=O)O)OCC1c2ccccc2-c2ccccc21
- IC50 [1]: 2.4 µM
- IC50 [2]: 2.9 µM

From ChEMBL document CHEMBL1158375, “Design and synthesis of new N-(fluorenyl-9-methoxycarbonyl) (Fmoc)-dipeptides as anti-inflammatory agents” (Eur J Med Chem, 2009)
